Source: PubChem BioAssay (several laboratories)
Rin1-Abl PPI inh – human Rin1-Abl interaction inhibition. inhibition, % at 7.35 µM. 360,000 tested, 0.4% active. AID 588664. P00519+Q13671. TR-FRET Rin1/Abl binding, biochemical; in the data active = inhibition above about 5%, passing the limit was not always enough
Rpn11 block – Rpn11 (human) deubiquitinase inhibition | O00487 | human 26S proteasome, Ub4-pepOG fluorescence polarization; 20S core pre-blocked with epoxomicin | inhibition, % at 20 µM | 360,000 tested, 0.59% active;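 active = inhibition at 20 µM, scaled to each plate's controls, above about 33%, limit read from the data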
Target sequence (O00487 whole entry, looked up): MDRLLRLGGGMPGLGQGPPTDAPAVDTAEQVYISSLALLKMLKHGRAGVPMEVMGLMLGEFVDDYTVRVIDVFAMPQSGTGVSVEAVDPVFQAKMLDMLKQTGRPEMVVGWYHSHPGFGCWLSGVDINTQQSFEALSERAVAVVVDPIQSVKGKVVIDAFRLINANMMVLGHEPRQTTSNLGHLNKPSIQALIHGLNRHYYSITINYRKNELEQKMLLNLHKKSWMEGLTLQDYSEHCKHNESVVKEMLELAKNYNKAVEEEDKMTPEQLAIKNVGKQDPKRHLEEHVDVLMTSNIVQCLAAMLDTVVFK
NadD inh – NadD (S. aureus) enzyme inhibition; inhibition, % at 20 µM; 360,000 tested, 0.78% active; purified NadD enzyme, colorimetric absorbance read-out; in the data active = inhibition above about 26%
ABHD5-PLIN5 inh – ABHD5-PLIN5 protein interaction inhibition. Split G. princeps luciferase complementation, luminescence, 4 h. inhibition, % at 4 µM. 360,000 tested, 0.78% active;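 active = inhibition above the mean inhibition across every tested compound plus 3 SD, cut at about 22% in these data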
XiGFP reactiv – reactivates the inactive X chromosome in mouse fibroblasts | AID 743238 | activation, % at 7.58 µM | XiGFP mouse fibroblasts, % GFP-positive cells imaging, 3 d; cells co-treated with 5-aza-dC sensitizer; scaled so ellipticine positive control = 100% | 360,000 tested, 0.055% active;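 active = mean normalized replicate activation at least 10% and every replicate at or above 10%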
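Assay system: SV40-immortalized XiGFP fibroblast cells, line 68-5-11; buffer or medium: DMEM plus 5-aza-dC sensitizer; compound: one concentration, pinned; timing: compounds 3 days, fix/stain 15 min at room temperature; benchmarks: positive control ellipticine, 6 µM final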
Rin1-Abl confirm – Rin1-Abl interaction inhibition confirmation; 1,300 tested, 49% active; shares compounds with Rin1-Abl PPI inh; inhibition, % at 7.35 µM; TR-FRET Rin1-Abl binding, purified proteins; AID 602124
GFP quench – counter-screen for Rin1-Abl inhibitors: GFP fluorescence quenchers | inhibition, % at 6.75 µM | shares compounds with Rin1-Abl PPI inh | 1,300 tested, 8.5% active | AID 602125 | inhibitors/quenchers counterscreen;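 note: ABL1-eGFP fusion protein alone without its partner RIN1-SBP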
GFP quench dose – GFP fluorescence interference dose response | shares compounds with Rin1-Abl PPI inh | GFP fluorescence interference/quenching counterscreen | IC50, µM | 230 tested, under 10 active; call rule not given here;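 note: ABL1-eGFP fusion protein alone without its RIN1 binding partner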
Large screens that a line does not name were inactive (follow-up assays come after a bar, where shown). Sampled rows, rich in hits. Any-hit rate of the full collection: about 1.9%. Cut-off read from the data, not from the text of the source, unless noted: active = inhibition above about 6.5%; inactive = the rest.

Cc1cccc(C(=O)Nc2ccc(O)cc2C(=O)O)c1	none
Oc1ccc(-c2cn3c(n2)SCC3)cc1O	Rin1-Abl PPI inh 26 (no result: XiGFP reactiv) | Rin1-Abl confirm 20 | GFP quench 15
O=C(NCc1ccncc1)C1Cc2c(-c3ccc4c(c3)OCO4)ccnc2O1 (stereo unspecified)	none
C=CCNc1sc(C(=O)c2ccccc2)c(N)c1-c1nc2ccccc2s1	none (no result: XiGFP reactiv)
Cc1c(C(=O)N2CCCCCC2)oc2ccccc12	Rin1-Abl PPI inh 6.6 (no result: XiGFP reactiv) | Rin1-Abl confirm inactive | GFP quench inactive
N=C1/C(=C\c2ccc(OC(=O)c3ccccc3)cc2)C(=O)N=C2SC(N3CCOCC3)=NN12	none
COc1ccc(N(C(=O)c2snc(C(N)=O)c2N)C(C(=O)NC2CCCCC2)c2ccc(F)cc2)c(OC)c1 (stereo unspecified)	none
COc1ccc(NC(=S)N2CCN(C/C=C/c3ccccc3)CC2)cc1	Rin1-Abl PPI inh 9.3 | Rin1-Abl confirm inactive | GFP quench inactive
Cc1ccc(C(=O)Nc2sc3c(c2C(=O)NCc2ccco2)CCCC3)cc1	none (no result: XiGFP reactiv)
Cc1cccc2nc(CSc3nc4ccccc4[nH]3)cn12	none
O=C(c1ccccc1)c1ccc(OCC(O)CN2CCN(S(=O)(=O)N3CCCCC3)CC2)cc1 (stereo unspecified)	Rin1-Abl PPI inh 6.7 (no result: XiGFP reactiv) | Rin1-Abl confirm inactive | GFP quench inactive
COCCn1c(SCc2nc3ccccc3c(=O)[nH]2)nc2ccccc2c1=O	none
Cc1ccc(-n2c(C)cc(/C=C3\SC(=O)NC3=O)c2C)cc1	none
COc1ccc(N=NC2=C(O)CC(C)(C)CC2=O)cc1	none (no result: XiGFP reactiv)
CCC(=O)N1CC(=O)N2[C@H](CO)[C@H](c3ccc(C#CC(C)C)cc3)[C@@H]2C1	none (no result: Rin1-Abl PPI inh, Rpn11 block, NadD inh, ABHD5-PLIN5 inh)
Cc1cc(C)c(C#N)c(SCCN2CCCCC2)n1	none
Cc1c2cc(O)c(=O)cc-2oc2cc(O)c(O)cc12	Rin1-Abl PPI inh 65, NadD inh 52 (no result: XiGFP reactiv) | Rin1-Abl confirm 88 | GFP quench inactive
Cc1ccc(S(=O)(=O)N2CCN(C(=O)Cn3cnc4c3c(=O)n(C)c(=O)n4C)CC2)cc1C	Rin1-Abl PPI inh 17 | Rin1-Abl confirm 19 | GFP quench inactive | GFP quench dose inactive
C[C@@H](NC(=O)/C(C#N)=C/c1ccc(O)c(O)c1)c1ccccc1	none
O=C(C1CCC(C(=O)N2CCCCC2)CC1)N1CCCCC1 (stereo unspecified)	Rin1-Abl PPI inh 6.2 (no result: XiGFP reactiv) | Rin1-Abl confirm inactive | GFP quench inactive
CC(=O)Nc1cccc(-c2ccnc3c2CC(C(=O)NCc2ccc(N4CCN(C)CC4)cc2)O3)c1 (stereo unspecified)	Rin1-Abl PPI inh 31 | Rin1-Abl confirm 28 | GFP quench inactive | GFP quench dose inactive
CC(C)NC(=O)Nc1ccc2c(c1)C(=O)N([C@@H](C)CO)C[C@@H](C)[C@H](CN(C)S(=O)(=O)c1cn(C)cn1)OCCCC[C@@H](C)O2	none (no result: Rin1-Abl PPI inh, Rpn11 block, NadD inh, ABHD5-PLIN5 inh)
OC[C@@H]1CN(Cc2ccc(Cl)cc2)C[C@H](n2cnc3c(NC4CC4)ncnc32)O1	Rin1-Abl PPI inh 17 | Rin1-Abl confirm 20 | GFP quench inactive | GFP quench dose inactive
O=C(O)CCCC[C@@H]1SC[C@@H]2NC(=O)N[C@@H]21	Rin1-Abl PPI inh 84 (no result: XiGFP reactiv) | Rin1-Abl confirm 93 | GFP quench inactive | GFP quench dose inactive
O=c1oc2ccccc2n1CCCCCn1c(=O)oc2ccccc21	Rin1-Abl PPI inh 4.8 (no result: XiGFP reactiv) | Rin1-Abl confirm inactive | GFP quench inactive
O=S(=O)(Cc1ccccc1)NCC[C@@H]1CC[C@H](NS(=O)(=O)c2ccccc2)[C@@H](CO)O1	none (no result: Rin1-Abl PPI inh, Rpn11 block, NadD inh, ABHD5-PLIN5 inh)
C/C=C/c1ccc([C@@H]2[C@H](CO)N(Cc3cccc(F)c3)C23CN(C(=O)CC)C3)cc1	none (no result: Rin1-Abl PPI inh, Rpn11 block, NadD inh, ABHD5-PLIN5 inh)
COCc1cc(CN2CCCC2)c(O)c2ncccc12	Rin1-Abl PPI inh 22.1 (no result: XiGFP reactiv) | Rin1-Abl confirm inactive | GFP quench inactive
CCOC(=O)c1ccccc1NC(=O)c1cccc([N+](=O)[O-])c1	Rin1-Abl PPI inh 9.8 | Rin1-Abl confirm inactive | GFP quench inactive
CCS(=O)(=O)N1CC2(CN(Cc3ccc(OC)cc3)[C@@H](CO)c3c2c2ccc(OC)cc2n3C)C1	none (no result: Rin1-Abl PPI inh, Rpn11 block, NadD inh, ABHD5-PLIN5 inh)
NS(=O)(=O)c1ccc(NC(=O)C2CCCN(S(=O)(=O)c3ccc(F)cc3)C2)cc1 (stereo unspecified)	Rin1-Abl PPI inh 18 (no result: XiGFP reactiv) | Rin1-Abl confirm inactive | GFP quench inactive
OCC1OC(n2cnc3c(NCc4ccccc4O)ncnc32)C(O)C1O (stereo unspecified)	Rin1-Abl PPI inh 20.5 | Rin1-Abl confirm 16.8 | GFP quench inactive | GFP quench dose inactive
CC(=O)c1cccc(NC(=O)C2(C)Cc3c(-c4cccc(C(N)=O)c4)ccnc3O2)c1 (stereo unspecified)	Rin1-Abl PPI inh 8.2 | Rin1-Abl confirm 12 | GFP quench inactive
CO[C@H]1CN(C)C(=O)c2ccc(NC(C)=O)cc2OC[C@H](C)N(C(=O)c2ccccc2F)C[C@@H]1C	none (no result: Rin1-Abl PPI inh, Rpn11 block, NadD inh, ABHD5-PLIN5 inh)
CCC(c1nc2ccccc2c(=O)n1CCCn1ccnc1)N1C(=O)c2ccccc2C1=O (stereo unspecified)	Rin1-Abl PPI inh 15 (no result: XiGFP reactiv) | Rin1-Abl confirm 21 | GFP quench inactive | GFP quench dose inactive
COCC(=O)N1CC2(CCN(Cc3cncnc3)CC2)c2c(n(C)c3cc(OC)ccc23)[C@H]1CO	none (no result: Rin1-Abl PPI inh, Rpn11 block, NadD inh, ABHD5-PLIN5 inh)
O=C(NCC[C@H]1CC[C@H](NC(=O)c2cccnc2)[C@H](CO)O1)Nc1ccc(Cl)cc1	none (no result: Rin1-Abl PPI inh, Rpn11 block, NadD inh, ABHD5-PLIN5 inh)
Cc1cccc(N2CC(C(=O)Nc3ccc(S(=O)(=O)N4CCCCC4)cc3)CC2=O)c1C (stereo unspecified)	Rin1-Abl PPI inh 13 | Rin1-Abl confirm 13 | GFP quench inactive
CCC1CCCCN1S(=O)(=O)c1ccc(NC(=O)c2cccs2)cc1 (stereo unspecified)	Rin1-Abl PPI inh 10 (no result: XiGFP reactiv) | Rin1-Abl confirm inactive | GFP quench inactive
CCCn1c(C)cc(-c2csc(N)n2)c1C	none (no result: XiGFP reactiv)
COc1cc(C2c3c(-c4cc(Cl)c(C)cc4O)n[nH]c3C(=O)N2Cc2cccnc2)ccc1O (stereo unspecified)	none (no result: XiGFP reactiv)
COc1ccc(N2CCN(c3nc4c(c(=O)n(C)c(=O)n4C)n3Cc3ccccc3)CC2)cc1	Rin1-Abl PPI inh 5.8 (no result: XiGFP reactiv) | Rin1-Abl confirm 7.7 | GFP quench inactive
